# Assays:
# Assay type in all cases: functional
# [1] = Growth inhibition of human leukemia cells after 48 hrs; conditions: Leukemia cell
# How it was run: (§1)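 NCI in vitro disease-oriented human tumor cell line screen. Compounds passing a one-dose primary assay (MCF-7, NCI-H460, SF-268; pass = growth of any line reduced to 32% or less) were tested on the 60-line panel over a 5-log dose range. Compounds were dissolved in DMSO, with under 1% DMSO in final dilutions, and tested in duplicate at 6×10^4 cells/ml. Cells were incubated at 37 °C in 5% CO2 for 48 h, then diluted 10-fold in saline and counted with a Coulter counter, with counts corrected for dilution. Controls held PBS/DMSO at identical dilutions. GI50 was reported per line and as subpanel/full-panel mean-graph midpoint.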
# [2] = Growth inhibition of human prostate cancer cells after 48 hrs; conditions: Cancer cell lines; how it was run: as §1
# UACC-257 = assay: Growth inhibition of human UACC257 cells after 48 hrs; conditions: UACC-257, 48 h; how it was run: as §1
# [3] = Growth inhibition of human breast cancer cells after 48 hrs; conditions: Cancer cell lines; how it was run: as §1
# SK-MEL-2 = assay: Growth inhibition of human SK-MEL-2 cells after 48 hrs; conditions: SK-MEL-2, 48 h; how it was run: as §1
# [4] = Growth inhibition of human renal cancer cells after 48 hrs; conditions: Cancer cell lines; how it was run: as §1
# NSCLC = assay: Growth inhibition of human NSCLC cells after 48 hrs; how it was run: as §1
# CCRF-CEM = assay: Growth inhibition of human CCRF-CEM cells after 48 hrs; how it was run: as §1
# HL-60(TB) = assay: Growth inhibition of human HL-60(TB) cells after 48 hrs; conditions: HL-60, 48 h
# How it was run: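 NCI 60-cell-line screen over a 5-log dose range. Compounds were dissolved in DMSO, final DMSO under 1%. Duplicate wells were seeded at 6×10^4 cells/ml, with PBS/DMSO vehicle controls at identical dilutions. Cells were incubated 48 h at 37 °C in humidified 5% CO2, diluted 10-fold in saline, and counted by Coulter counter with dilution correction. GI50 read-out.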
# RPMI-8226 = assay: Growth inhibition of human RPMI8226 cells after 48 hrs; conditions: RPMI-8226, 48 h; how it was run: as §1
# [5] = Growth inhibition of human CNS cancer cells after 48 hrs; conditions: Cancer cell lines; how it was run: as §1
# [6] = Growth inhibition of human melanoma cells after 48 hrs; conditions: Melanoma cell; how it was run: as §1
# [7] = Growth inhibition of human Colon cancer cells after 48 hrs; conditions: Cancer cell lines; how it was run: as §1
# K562 = assay: Growth inhibition of human K562 cells after 48 hrs; conditions: K562, 48 h; how it was run: as §1
# T47D = assay: Growth inhibition of human T47D cells after 48 hrs; how it was run: as §1
# MCF7 = assay: Growth inhibition of human MCF7 cells after 48 hrs; conditions: MCF7, 48 h; how it was run: as §1
# SF-539 = assay: Growth inhibition of human SF539 cells after 48 hrs; conditions: SF-539, 48 h; how it was run: as §1
# [8] = Growth inhibition of human ovarian cancer cells after 48 hrs; conditions: Cancer cell lines; how it was run: as §1
# [9] = read-out: LC50 (the source's name)
smiles,measurement,setting,value
O=S(=O)(Nc1nccs1)c1ccc(Nc2nc(-c3cccs3)nc3ccc(I)cc23)cc1,GI50,[1],21.7 µM
same,TGI,[1],59.2 µM
same,CC50,[1]; [9],69.4 µM
same,GI50,[2],13.9 µM
same,TGI,[2],35.9 µM
same,CC50,[2]; [9],73 µM
same,GI50,UACC-257,0.04 µM
same,LC50,UACC-257,95 µM
same,TGI,UACC-257,28 µM
same,GI50,[3],25.9 µM
same,TGI,[3],74.9 µM
same,GI50,SK-MEL-2,22 µM
same,LC50,SK-MEL-2,> 100 µM
same,TGI,SK-MEL-2,47 µM
same,GI50,[4],28.3 µM
same,TGI,[4],79.6 µM
same,GI50,NSCLC,23.3 µM
same,LC50 (concentration killing 50% of cells),NSCLC,92.4 µM
same,TGI,NSCLC,65.2 µM
same,GI50,CCRF-CEM,2 µM
same,TGI,CCRF-CEM,4 µM
same,CC50,CCRF-CEM; [9],9 µM
same,GI50,HL-60(TB),32 µM
same,TGI,HL-60(TB),80 µM
same,CC50,HL-60(TB); [9],> 100 µM
same,GI50,RPMI-8226,1 µM
same,TGI,RPMI-8226,3 µM
same,CC50,RPMI-8226; [9],8 µM
same,GI50,[5],27.7 µM
same,TGI,[5],68.3 µM
same,GI50,[6],18.9 µM
same,LC50 (lethal concentration 50%),[6],92.1 µM
same,TGI,[6],45.5 µM
same,GI50,[7],24.3 µM
same,LC50,[7],87.3 µM
same,TGI,[7],61.1 µM
same,GI50,K562,38 µM
same,LC50 (concentration killing 50% of cells),K562,> 100 µM
same,TGI,K562,> 100 µM
same,GI50,T47D,15 µM
same,LC50,T47D,> 100 µM
same,TGI,T47D,51 µM
same,GI50,MCF7,26 µM
same,TGI,MCF7,> 100 µM
same,CC50,MCF7; [9],> 100 µM
same,GI50,SF-539,32 µM
same,TGI,SF-539,60 µM
same,CC50,SF-539; [9],> 100 µM
same,GI50,[8],25.8 µM
same,TGI,[8],68.9 µM
